# Source: ChEMBL document CHEMBL3797186, “Single Residue Substitutions That Confer Voltage-Gated Sodium Ion Channel Subtype Selectivity in the NaV1.7 Inhibitory Peptide GpTx-1” (J Med Chem, 2016)
# Positions of bridges follow the written chain, without caps; N, C: chain ends. Residues, ends and D or L forms follow the SMILES beside them.
# Target: Sodium channel protein type 5 subunit alpha (Homo sapiens, UniProt Q14524)
# Test: Inhibition of human Nav1.5 expressed in HEK293 cells assessed as inward peak current by ion-works quattro patch clamp electrophysiology method
# Type: cell-based
# Method in brief: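 Stable HEK293 line expressing human NaV1.5, recorded by population patch clamp on the IonWorks Quattro.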
# Chain of Sodium channel protein type 5 subunit alpha (Q14524 whole entry): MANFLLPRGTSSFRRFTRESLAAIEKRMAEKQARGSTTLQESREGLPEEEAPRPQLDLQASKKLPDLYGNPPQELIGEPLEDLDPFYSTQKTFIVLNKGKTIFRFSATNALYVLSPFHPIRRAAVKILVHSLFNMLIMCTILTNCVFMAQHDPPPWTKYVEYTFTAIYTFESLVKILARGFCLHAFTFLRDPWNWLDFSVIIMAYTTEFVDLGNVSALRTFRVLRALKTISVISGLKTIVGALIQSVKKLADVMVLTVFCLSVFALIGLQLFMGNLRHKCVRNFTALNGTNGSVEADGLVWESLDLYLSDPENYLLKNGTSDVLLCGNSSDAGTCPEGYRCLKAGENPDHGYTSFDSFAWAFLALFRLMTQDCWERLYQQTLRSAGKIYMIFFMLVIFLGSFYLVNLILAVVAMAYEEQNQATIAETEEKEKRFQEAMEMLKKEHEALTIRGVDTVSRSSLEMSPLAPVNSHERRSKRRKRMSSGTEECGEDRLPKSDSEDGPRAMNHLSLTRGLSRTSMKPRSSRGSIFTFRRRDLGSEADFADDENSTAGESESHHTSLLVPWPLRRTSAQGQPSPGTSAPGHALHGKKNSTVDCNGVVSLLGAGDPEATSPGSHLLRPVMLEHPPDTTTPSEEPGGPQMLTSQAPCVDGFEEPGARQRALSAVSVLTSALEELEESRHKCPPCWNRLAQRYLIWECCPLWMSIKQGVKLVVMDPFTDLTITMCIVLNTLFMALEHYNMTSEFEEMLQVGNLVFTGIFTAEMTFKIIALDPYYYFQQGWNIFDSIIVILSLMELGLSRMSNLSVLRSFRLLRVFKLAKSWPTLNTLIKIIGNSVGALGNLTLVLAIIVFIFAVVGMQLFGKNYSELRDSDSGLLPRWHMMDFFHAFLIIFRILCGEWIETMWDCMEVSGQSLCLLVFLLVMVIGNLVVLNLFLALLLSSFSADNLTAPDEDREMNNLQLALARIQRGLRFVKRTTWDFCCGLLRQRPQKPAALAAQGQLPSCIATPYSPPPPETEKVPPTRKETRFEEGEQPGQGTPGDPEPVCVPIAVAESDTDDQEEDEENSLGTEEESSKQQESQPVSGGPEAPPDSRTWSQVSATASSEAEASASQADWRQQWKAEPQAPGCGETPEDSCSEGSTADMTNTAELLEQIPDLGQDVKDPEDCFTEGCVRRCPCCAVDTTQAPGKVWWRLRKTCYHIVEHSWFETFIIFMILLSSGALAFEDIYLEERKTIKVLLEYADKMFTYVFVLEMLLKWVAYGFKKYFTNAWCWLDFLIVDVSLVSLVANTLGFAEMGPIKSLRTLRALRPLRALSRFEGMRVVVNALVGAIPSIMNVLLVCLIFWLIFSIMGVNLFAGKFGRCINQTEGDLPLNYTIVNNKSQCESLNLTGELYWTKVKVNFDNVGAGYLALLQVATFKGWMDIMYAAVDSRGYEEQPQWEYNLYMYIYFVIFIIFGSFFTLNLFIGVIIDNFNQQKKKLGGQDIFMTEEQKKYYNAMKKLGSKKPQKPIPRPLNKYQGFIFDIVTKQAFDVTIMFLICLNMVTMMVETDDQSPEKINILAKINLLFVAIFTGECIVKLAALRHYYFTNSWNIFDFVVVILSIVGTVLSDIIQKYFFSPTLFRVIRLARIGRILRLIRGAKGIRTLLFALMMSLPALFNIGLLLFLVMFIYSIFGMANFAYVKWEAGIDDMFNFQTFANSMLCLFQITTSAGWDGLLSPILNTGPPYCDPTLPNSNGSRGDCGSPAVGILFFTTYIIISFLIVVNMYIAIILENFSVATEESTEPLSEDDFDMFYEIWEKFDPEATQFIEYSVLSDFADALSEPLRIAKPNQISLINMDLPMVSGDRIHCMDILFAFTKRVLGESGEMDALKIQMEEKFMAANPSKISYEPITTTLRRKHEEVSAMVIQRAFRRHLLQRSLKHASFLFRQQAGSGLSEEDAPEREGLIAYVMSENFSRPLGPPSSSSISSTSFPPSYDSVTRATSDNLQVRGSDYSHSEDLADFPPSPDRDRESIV
row,Compound,IC50 [µM]
1,"CC[C@H](C)[C@@H]1NC(=O)[C@@H]2CSSC[C@@H]3NC(=O)[C@H](CCC(=O)O)NC(=O)[C@H](CC(C)C)NC(=O)[C@H](CC(N)=O)NC(=O)[C@@H]4CCCN4C(=O)[C@H](CCCNC(=N)N)NC(=O)[C@H](CSSC[C@H](NC(=O)[C@@H](N)CC(=O)O)C(=O)N[C@@H](CC(C)C)C(=O)NCC(=O)N[C@@H](Cc4ccccc4)C(=O)N[C@@H](CCSC)C(=O)N[C@@H](CCCNC(=N)N)C(=O)N[C@@H](CCCCN)C(=O)N2)NC(=O)[C@H](CSSC[C@@H](C(=O)N[C@@H](CCCCN)C(=O)N[C@@H](Cc2ccc(O)cc2)C(=O)N[C@H](C(=O)N[C@@H](Cc2ccccc2)C(N)=O)C(C)C)NC(=O)[C@H](Cc2c[nH]c4ccccc24)NC(=O)[C@H](CCCCN)NC(=O)[C@H](Cc2cnc[nH]2)NC(=O)[C@H]([C@@H](C)O)NC(=O)[C@H](CCCNC(=N)N)NC(=O)[C@H](CO)NC3=O)NC(=O)[C@H](CCCCN)NC(=O)[C@H](CC(=O)O)NC(=O)[C@H](CC(N)=O)NC(=O)[C@H](CC(=O)O)NC(=O)[C@@H]2CCCN2C1=O (H-DCLGFMRKCIPDNDKCCRPNLECSRTHKWCKYVF-NH2; disulfide 2-17, 9-23, 16-30)",> 5
2,"CC[C@H](C)[C@@H]1NC(=O)[C@@H]2CSSC[C@@H]3NC(=O)[C@H](C(C)C)NC(=O)[C@H](CC(C)C)NC(=O)[C@H](CC(N)=O)NC(=O)[C@@H]4CCCN4C(=O)[C@H](CCCNC(=N)N)NC(=O)[C@H](CSSC[C@H](NC(=O)[C@@H](N)CC(=O)O)C(=O)N[C@@H](CC(C)C)C(=O)NCC(=O)N[C@@H](Cc4ccccc4)C(=O)N[C@@H](CCSC)C(=O)N[C@@H](CCCNC(=N)N)C(=O)N[C@@H](CCCCN)C(=O)N2)NC(=O)[C@H](CSSC[C@@H](C(=O)N[C@@H](CCCCN)C(=O)N[C@@H](Cc2ccc(O)cc2)C(=O)N[C@H](C(=O)N[C@@H](Cc2ccccc2)C(N)=O)C(C)C)NC(=O)[C@H](Cc2c[nH]c4ccccc24)NC(=O)[C@H](CCC(=O)O)NC(=O)[C@H](Cc2cnc[nH]2)NC(=O)[C@H]([C@@H](C)O)NC(=O)[C@H](CCCNC(=N)N)NC(=O)[C@H](CO)NC3=O)NC(=O)[C@H](CCCCN)NC(=O)[C@H](CC(=O)O)NC(=O)[C@H](CC(N)=O)NC(=O)[C@H](CC(=O)O)NC(=O)[C@@H]2CCCN2C1=O (H-DCLGFMRKCIPDNDKCCRPNLVCSRTHEWCKYVF-NH2; disulfide 2-17, 9-23, 16-30)",> 5
3,CC[C@H](C)[C@@H]1NC(=O)[C@@H]2CSSC[C@@H]3NC(=O)[C@H](C(C)C)NC(=O)[C@H](CC(C)C)NC(=O)[C@H](CC(N)=O)NC(=O)[C@@H]4CCCN4C(=O)[C@H](CCCNC(=N)N)NC(=O)[C@H](CSSC[C@H](NC(=O)[C@@H](N)CC(=O)O)C(=O)N[C@@H](CC(C)C)C(=O)NCC(=O)N[C@@H](Cc4ccccc4)C(=O)N[C@@H](CCSC)C(=O)N[C@@H](CCCNC(=N)N)C(=O)N[C@@H](CCCCN)C(=O)N2)NC(=O)[C@H](CSSC[C@@H](C(=O)N[C@@H](CCCCN)C(=O)N[C@@H](Cc2ccc(O)cc2)C(=O)N[C@H](C(=O)N[C@@H](Cc2ccccc2)C(=O)N[C@@H](CCCCN)C(N)=O)C(C)C)NC(=O)[C@H](Cc2c[nH]c4ccccc24)NC(=O)[C@H](CCCCN)NC(=O)[C@H](Cc2cnc[nH]2)NC(=O)[C@H]([C@@H](C)O)NC(=O)[C@H](CCCNC(=N)N)NC(=O)[C@H](CO)NC3=O)NC(=O)[C@H](CCCCN)NC(=O)[C@H](CC(=O)O)NC(=O)[C@H](CC(N)=O)NC(=O)[C@H](CC(=O)O)NC(=O)[C@@H]2CCCN2C1=O,> 5
4,"CC[C@H](C)[C@@H]1NC(=O)[C@@H]2CSSC[C@@H]3NC(=O)[C@H](C(C)C)NC(=O)[C@H](CC(C)C)NC(=O)[C@H](CC(N)=O)NC(=O)[C@@H]4CCCN4C(=O)[C@H](CCCNC(=N)N)NC(=O)[C@H](CSSC[C@H](NC(=O)[C@@H](N)CCCCN)C(=O)N[C@@H](CC(C)C)C(=O)NCC(=O)N[C@@H](Cc4ccccc4)C(=O)N[C@@H](CCSC)C(=O)N[C@@H](CCCNC(=N)N)C(=O)N[C@@H](CCCCN)C(=O)N2)NC(=O)[C@H](CSSC[C@@H](C(=O)N[C@@H](CCCCN)C(=O)N[C@@H](Cc2ccc(O)cc2)C(=O)N[C@H](C(=O)N[C@@H](Cc2ccccc2)C(N)=O)C(C)C)NC(=O)[C@H](Cc2c[nH]c4ccccc24)NC(=O)[C@H](CCCCN)NC(=O)[C@H](Cc2cnc[nH]2)NC(=O)[C@H]([C@@H](C)O)NC(=O)[C@H](CCCNC(=N)N)NC(=O)[C@H](CO)NC3=O)NC(=O)[C@H](CCCCN)NC(=O)[C@H](CC(=O)O)NC(=O)[C@H](CC(N)=O)NC(=O)[C@H](CC(=O)O)NC(=O)[C@@H]2CCCN2C1=O (H-KCLGFMRKCIPDNDKCCRPNLVCSRTHKWCKYVF-NH2; disulfide 2-17, 9-23, 16-30)",> 5
5,"CC[C@H](C)[C@@H]1NC(=O)[C@@H]2CSSC[C@@H]3NC(=O)[C@H](C(C)C)NC(=O)[C@H](CC(C)C)NC(=O)[C@H](CC(N)=O)NC(=O)[C@@H]4CCCN4C(=O)[C@H](CCCNC(=N)N)NC(=O)[C@H](CSSC[C@H](NC(=O)[C@@H](N)CC(=O)O)C(=O)N[C@@H](CC(C)C)C(=O)NCC(=O)N[C@@H](Cc4ccccc4)C(=O)N[C@@H](CCSC)C(=O)N[C@@H](CCCNC(=N)N)C(=O)N[C@@H](CCCCN)C(=O)N2)NC(=O)[C@H](CSSC[C@@H](C(=O)N[C@@H](CCCCN)C(=O)N[C@@H](Cc2ccc(O)cc2)C(=O)N[C@@H](Cc2c[nH]c4ccccc24)C(=O)N[C@@H](Cc2ccccc2)C(N)=O)NC(=O)[C@H](Cc2c[nH]c4ccccc24)NC(=O)[C@H](CCCCN)NC(=O)[C@H](Cc2c[nH]cn2)NC(=O)[C@H]([C@@H](C)O)NC(=O)[C@H](CCCNC(=N)N)NC(=O)[C@H](CO)NC3=O)NC(=O)[C@H](CCCCN)NC(=O)[C@H](CC(=O)O)NC(=O)[C@H](CC(N)=O)NC(=O)[C@H](CC(=O)O)NC(=O)[C@@H]2CCCN2C1=O (H-DCLGFMRKCIPDNDKCCRPNLVCSRTHKWCKYWF-NH2; disulfide 2-17, 9-23, 16-30)",> 5
6,"CC[C@H](C)[C@@H]1NC(=O)[C@@H]2CSSC[C@@H]3NC(=O)[C@H](C(C)C)NC(=O)[C@H](CC(C)C)NC(=O)[C@H](CC(N)=O)NC(=O)[C@@H]4CCCN4C(=O)[C@H](CCCNC(=N)N)NC(=O)[C@H](CSSC[C@H](NC(=O)[C@@H](N)CC(=O)O)C(=O)N[C@@H](CCCNC(=N)N)C(=O)NCC(=O)N[C@@H](Cc4ccccc4)C(=O)N[C@@H](CCSC)C(=O)N[C@@H](CCCNC(=N)N)C(=O)N[C@@H](CCCCN)C(=O)N2)NC(=O)[C@H](CSSC[C@@H](C(=O)N[C@@H](CCCCN)C(=O)N[C@@H](Cc2ccc(O)cc2)C(=O)N[C@H](C(=O)N[C@@H](Cc2ccccc2)C(N)=O)C(C)C)NC(=O)[C@H](Cc2c[nH]c4ccccc24)NC(=O)[C@H](CCCCN)NC(=O)[C@H](Cc2cnc[nH]2)NC(=O)[C@H]([C@@H](C)O)NC(=O)[C@H](CCCNC(=N)N)NC(=O)[C@H](CO)NC3=O)NC(=O)[C@H](CCCCN)NC(=O)[C@H](CC(=O)O)NC(=O)[C@H](CC(N)=O)NC(=O)[C@H](CC(=O)O)NC(=O)[C@@H]2CCCN2C1=O (H-DCRGFMRKCIPDNDKCCRPNLVCSRTHKWCKYVF-NH2; disulfide 2-17, 9-23, 16-30)",> 5
7,"CC[C@H](C)[C@@H]1NC(=O)[C@@H]2CSSC[C@@H]3NC(=O)[C@H](C(C)C)NC(=O)[C@H](CC(C)C)NC(=O)[C@H](CC(N)=O)NC(=O)[C@@H]4CCCN4C(=O)[C@H](CCCNC(=N)N)NC(=O)[C@H](CSSC[C@H](NC(=O)[C@@H](N)CC(=O)O)C(=O)N[C@@H](CC(C)C)C(=O)N[C@@H](Cc4c[nH]c5ccccc45)C(=O)N[C@@H](Cc4ccccc4)C(=O)N[C@@H](CCSC)C(=O)N[C@@H](CCCNC(=N)N)C(=O)N[C@@H](CCCCN)C(=O)N2)NC(=O)[C@H](CSSC[C@@H](C(=O)N[C@@H](CCCCN)C(=O)N[C@@H](Cc2ccc(O)cc2)C(=O)N[C@H](C(=O)N[C@@H](Cc2ccccc2)C(N)=O)C(C)C)NC(=O)[C@H](Cc2c[nH]c4ccccc24)NC(=O)[C@H](CCCCN)NC(=O)[C@H](Cc2cnc[nH]2)NC(=O)[C@H]([C@@H](C)O)NC(=O)[C@H](CCCNC(=N)N)NC(=O)[C@H](CO)NC3=O)NC(=O)[C@H](CCCCN)NC(=O)[C@H](CC(=O)O)NC(=O)[C@H](CC(N)=O)NC(=O)[C@H](CC(=O)O)NC(=O)[C@@H]2CCCN2C1=O (H-DCLWFMRKCIPDNDKCCRPNLVCSRTHKWCKYVF-NH2; disulfide 2-17, 9-23, 16-30)",> 5
8,"CC[C@H](C)[C@@H]1NC(=O)[C@@H]2CSSC[C@@H]3NC(=O)[C@H](C(C)C)NC(=O)[C@H](CC(C)C)NC(=O)[C@H](CC(N)=O)NC(=O)[C@@H]4CCCN4C(=O)[C@H](CCCNC(=N)N)NC(=O)[C@H](CSSC[C@H](NC(=O)[C@@H](N)CC(=O)O)C(=O)N[C@@H](CC(C)C)C(=O)NCC(=O)N[C@@H](Cc4ccccc4)C(=O)N[C@@H](CCSC)C(=O)N[C@@H](CCCNC(=N)N)C(=O)N[C@@H](CCCCN)C(=O)N2)NC(=O)[C@H](CSSC[C@@H](C(=O)N[C@@H](CCCCN)C(=O)N[C@@H](Cc2ccc(O)cc2)C(=O)N[C@@H](CCC(=O)O)C(=O)N[C@@H](Cc2ccccc2)C(N)=O)NC(=O)[C@H](Cc2c[nH]c4ccccc24)NC(=O)[C@H](CCCCN)NC(=O)[C@H](Cc2cnc[nH]2)NC(=O)[C@H]([C@@H](C)O)NC(=O)[C@H](CCCNC(=N)N)NC(=O)[C@H](CO)NC3=O)NC(=O)[C@H](CCCCN)NC(=O)[C@H](CC(=O)O)NC(=O)[C@H](CC(N)=O)NC(=O)[C@H](CC(=O)O)NC(=O)[C@@H]2CCCN2C1=O (H-DCLGFMRKCIPDNDKCCRPNLVCSRTHKWCKYEF-NH2; disulfide 2-17, 9-23, 16-30)",> 5
